From ChEMBL document CHEMBL2331506, “Design, synthesis, antiviral and cytostatic evaluation of novel isoxazolidine nucleotide analogues with a carbamoyl linker” (Bioorg Med Chem, 2013)
Calls of active or inactive are those of the source. No rule for the calls is given here.

Experiments:
Vero = experiment: Cytotoxicity against african green monkey Vero cells assessed as alteration of cell morphology up to 100 uM by microscopic analysis; assay type: cell-based; conditions: chlorocebus sabaeus
Outline: (§1)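 Uninfected host-cell cultures were exposed to compound and examined by microscopy. Cytotoxicity was expressed as the minimum cytotoxic concentration (MCC) causing a microscopically detectable alteration of normal cell morphology.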

Human alphaherpesvirus 1 [1] = experiment: Antiviral activity against thymidine kinase-deficient, ACV-resistant Herpes simplex virus 1 KOS infected in human HEL cells assessed as reduction of virus-induced cytopathogenicity at 250 uM; assay type: functional, organism-based
Outline: (§2)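 Confluent cell monolayers were infected with 100 CCID50 of virus while exposed to varying compound concentrations. Cytopathicity was scored once it was complete in untreated infected controls. EC50 was taken as the concentration that reduced virus-induced cytopathogenicity by 50%.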

Influenza A virus [2] = experiment: Antiviral activity against Influenza A virus H1N1 infected in dog MDCK cells assessed as reduction of virus-induced cytopathogenicity at 250 uM; assay type: functional, organism-based; outline: as §2
Coxsackievirus B4 = experiment: Antiviral activity against Coxsackievirus B4 infected in african green monkey Vero cells assessed as reduction of virus-induced cytopathogenicity at 250 uM; assay type: functional, organism-based
Outline: (§3)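 Confluent monolayers (HEL fibroblasts, Vero, or HeLa cells as listed) were infected with 100 CCID50 of virus in the presence of varying compound concentrations. Virus-induced cytopathicity or plaque formation was scored once cytopathicity was complete in untreated infected controls. EC50 was taken as the concentration reducing cytopathogenicity or plaque formation by 50%.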

Feline coronavirus = experiment: Antiviral activity against Feline coronavirus infected in cat CRFK cells assessed as reduction of virus-induced cytopathogenicity at 250 uM; assay type: functional, organism-based
[3] = test system: Respiratory syncytial virus; experiment: Antiviral activity against Respiratory syncytial virus long infected in human HeLa cells assessed as reduction of virus-induced cytopathogenicity at 250 uM; assay type: functional, organism-based; outline: as §3
MDCK = experiment: Cytotoxicity against dog MDCK cells assessed as alteration of cell morphology up to 100 uM by microscopic analysis; assay type: cell-based, Canis lupus familiaris; outline: as §1
[4] = test system: Vesicular stomatitis virus; experiment: Antiviral activity against Vesicular stomatitis virus infected in human HEL cells assessed as reduction of virus-induced cytopathogenicity at 250 uM; assay type: functional, organism-based; outline: as §2
[5] = test system: Human immunodeficiency virus 1; experiment: Antiviral activity against Human immunodeficiency virus 1 3B infected in human CEM cells assessed as reduction of virus-induced giant cell formation at 250 uM after 4 to 5 days; assay type: functional, organism-based; conditions: CCRF-CEM
Outline: (§4)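 CEM cells at 3 × 10^5 cells/mL were infected with HIV at 100 CCID50 per mL in the presence of compound dilutions. They were held 4–5 days at 37 °C in humidified CO2. Syncytium (giant cell) formation was scored microscopically, and EC50 was taken as the concentration inhibiting giant cell formation by 50%.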

[6] = test system: Vesicular stomatitis virus; experiment: Antiviral activity against Vesicular stomatitis virus infected in human HeLa cells assessed as reduction of virus-induced cytopathogenicity at 250 uM; assay type: functional, organism-based; outline: as §2
Punta Toro virus = experiment: Antiviral activity against Punta Toro virus infected in african green monkey Vero cells assessed as reduction of virus-induced cytopathogenicity at 250 uM; assay type: functional, organism-based; outline: as §3
HEL = experiment: Cytotoxicity against human HEL cells assessed as alteration of cell morphology up to 100 uM by microscopic analysis; assay type: cell-based; outline: as §1
Influenza B virus = experiment: Antiviral activity against Influenza B virus infected in dog MDCK cells assessed as reduction of virus-induced cytopathogenicity at 250 uM; assay type: functional, organism-based; outline: as §2
[7] = test system: Human immunodeficiency virus 2; experiment: Antiviral activity against Human immunodeficiency virus 2 ROD infected in human CEM cells assessed as reduction of virus-induced giant cell formation at 250 uM after 4 to 5 days; assay type: functional, organism-based; conditions: CCRF-CEM; outline: as §4
HeLa [8] = experiment: Cytostatic activity against human HeLa cells assessed as inhibition of cell proliferation after 72 hrs by Coulter counter analysis; assay type: functional, cell-based
Outline: (§5)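 Each well received (5–7.5) × 10^4 tumor cells plus compound. L1210 cells grew 48 h and CEM and HeLa cells grew 72 h, at 37 °C in humidified CO2. Cells were then counted electronically, and IC50 was taken as the concentration inhibiting proliferation by 50%.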

Felid alphaherpesvirus 1 = experiment: Antiviral activity against Feline herpes virus infected in cat CRFK cells assessed as reduction of virus-induced cytopathogenicity at 250 uM; assay type: functional, organism-based
Human respirovirus 3 = experiment: Antiviral activity against Parainfluenza virus 3 infected in african green monkey Vero cells assessed as reduction of virus-induced cytopathogenicity at 250 uM; assay type: functional, organism-based; outline: as §3
L1210 = experiment: Cytostatic activity against mouse L1210 cells assessed as inhibition of cell proliferation after 48 hrs by Coulter counter analysis; assay type: functional, cell-based; conditions: L1210, 48 h; outline: as §5
Sindbis virus = experiment: Antiviral activity against Sindbis virus infected in african green monkey Vero cells assessed as reduction of virus-induced cytopathogenicity at 250 uM; assay type: functional, organism-based; outline: as §3
[9] = Cytotoxicity against cat CRFK cells assessed as alteration of cell morphology up to 100 uM by microscopic analysis; assay type: cell-based, Felis catus; outline: as §1
Influenza A virus [10] = experiment: Antiviral activity against Influenza A virus H3N2 infected in dog MDCK cells assessed as reduction of virus-induced cytopathogenicity at 250 uM; assay type: functional, organism-based; outline: as §2
HeLa [11] = experiment: Cytotoxicity against human HeLa cells assessed as alteration of cell morphology up to 100 uM by microscopic analysis; assay type: cell-based; outline: as §1
CCRF-CEM = experiment: Cytostatic activity against human CEM cells assessed as inhibition of cell proliferation after 72 hrs by Coulter counter analysis; assay type: functional, cell-based; outline: as §5
Human alphaherpesvirus 1 [12] = experiment: Antiviral activity against Herpes simplex virus 1 KOS infected in human HEL cells assessed as reduction of virus-induced cytopathogenicity at 250 uM; assay type: functional, organism-based; outline: as §3
[13] = test system: Mammalian orthoreovirus 1; experiment: Antiviral activity against Reovirus 1 infected in african green monkey Vero cells assessed as reduction of virus-induced cytopathogenicity at 250 uM; assay type: functional, organism-based; outline: as §3
Human alphaherpesvirus 2 = experiment: Antiviral activity against Herpes simplex virus 2 G infected in human HEL cells assessed as reduction of virus-induced cytopathogenicity at 250 uM; assay type: functional, organism-based; conditions: strain G; outline: as §3

| Compound | Activity (Vero) | inhibition (Human alphaherpesvirus 1 [1]) | inhibition (Influenza A virus [2]) | inhibition (Coxsackievirus B4) | inhibition (Feline coronavirus) | inhibition [3] | Activity (MDCK) | inhibition [4] | inhibition [5] | inhibition [6] | inhibition (Punta Toro virus) | Activity (HEL) | inhibition (Influenza B virus) | inhibition [7] | IC50 (HeLa [8]) | inhibition (Felid alphaherpesvirus 1) | inhibition (Human respirovirus 3) | IC50 (L1210) | inhibition (Sindbis virus) | Activity [9] | also measured |
| --- | --- | --- | --- | --- | --- | --- | --- | --- | --- | --- | --- | --- | --- | --- | --- | --- | --- | --- | --- | --- | --- |
| CCOP(=O)(OCC)[C@@H]1C[C@H](C(=O)Nc2ccccc2F)ON1C (racemic) | Non-toxic | inactive | inactive | inactive | inactive | inactive | Non-toxic | inactive | inactive | inactive | inactive | Non-toxic | inactive | inactive | 177 µM | inactive | inactive | 130 µM | inactive | Non-toxic | inhibition (Influenza A virus [10]): inactive; Activity (HeLa [11]): Non-toxic; IC50 (CCRF-CEM): 145 µM; inhibition (Human alphaherpesvirus 1 [12]): inactive; inhibition [13]: inactive; inhibition (Human alphaherpesvirus 2): inactive |
| CCOP(=O)(OCC)[C@H]1C[C@H](C(=O)Nc2ccccc2F)ON1C (mixture of isomers) | Non-toxic | inactive | inactive | inactive | inactive | inactive | Non-toxic | inactive | inactive | inactive | inactive | Non-toxic | inactive | inactive | ≥ 250 µM | inactive | inactive | > 250 µM | inactive | Non-toxic | inhibition (Influenza A virus [10]): inactive; Activity (HeLa [11]): Non-toxic; IC50 (CCRF-CEM): > 250 µM; inhibition (Human alphaherpesvirus 1 [12]): inactive; inhibition [13]: inactive; inhibition (Human alphaherpesvirus 2): inactive |
| CCOP(=O)(OCC)[C@H]1C[C@H](C(=O)Nc2ccccc2[N+](=O)[O-])ON1C (mixture of isomers) | Non-toxic | inactive | inactive | inactive | inactive | inactive | Non-toxic | inactive | inactive | inactive | inactive | Non-toxic | inactive | inactive | > 250 µM | inactive | inactive | 168 µM | inactive | Non-toxic | inhibition (Influenza A virus [10]): inactive; Activity (HeLa [11]): Non-toxic; IC50 (CCRF-CEM): ≥ 250 µM; inhibition (Human alphaherpesvirus 1 [12]): inactive; inhibition [13]: inactive; inhibition (Human alphaherpesvirus 2): inactive |
